Assay results reported in ChEMBL document CHEMBL1134623, “Design and synthesis of a series of (2R)-N(4)-hydroxy-2-(3-hydroxybenzyl)-N(1)- [(1S,2R)-2-hydroxy-2,3-dihydro-1H-inden-1-yl]butanediamide derivatives as potent, selective, and orally bioavailable aggrecanase inhibitors” (J Med Chem, 2001).
pIC50, pKi: −log10 of the molar value.

Assays:
[1] = Inhibition of aggrecanase; set-up: species or system Homo sapiens
In short: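 Enzyme was a partially purified preparation from IL-1-stimulated bovine nasal cartilage. No amino acid sequence was available for it when screening began.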

Neutrophil collagenase = Neutrophil collagenase (Homo sapiens, UniProt P22894); test: Inhibition of matrix metalloprotease-8
Chain of Neutrophil collagenase (P22894 whole entry): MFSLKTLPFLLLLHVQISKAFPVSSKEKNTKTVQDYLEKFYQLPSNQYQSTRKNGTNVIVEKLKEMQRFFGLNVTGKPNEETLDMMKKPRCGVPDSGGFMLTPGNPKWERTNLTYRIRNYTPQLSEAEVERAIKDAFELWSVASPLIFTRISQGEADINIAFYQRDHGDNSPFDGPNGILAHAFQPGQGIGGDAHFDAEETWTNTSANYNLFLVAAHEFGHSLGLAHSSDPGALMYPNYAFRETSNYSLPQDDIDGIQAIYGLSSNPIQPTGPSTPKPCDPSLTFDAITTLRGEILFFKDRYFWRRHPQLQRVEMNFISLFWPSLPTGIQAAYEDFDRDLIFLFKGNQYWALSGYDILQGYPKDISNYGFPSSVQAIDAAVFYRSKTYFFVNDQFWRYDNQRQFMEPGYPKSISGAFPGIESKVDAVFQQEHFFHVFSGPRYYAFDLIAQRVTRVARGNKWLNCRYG

Interstitial collagenase = biological target: T1, Interstitial collagenase (Homo sapiens, UniProt P03956); test: Inhibition of matrix metalloprotease-1
T1 sequence (P03956 whole entry): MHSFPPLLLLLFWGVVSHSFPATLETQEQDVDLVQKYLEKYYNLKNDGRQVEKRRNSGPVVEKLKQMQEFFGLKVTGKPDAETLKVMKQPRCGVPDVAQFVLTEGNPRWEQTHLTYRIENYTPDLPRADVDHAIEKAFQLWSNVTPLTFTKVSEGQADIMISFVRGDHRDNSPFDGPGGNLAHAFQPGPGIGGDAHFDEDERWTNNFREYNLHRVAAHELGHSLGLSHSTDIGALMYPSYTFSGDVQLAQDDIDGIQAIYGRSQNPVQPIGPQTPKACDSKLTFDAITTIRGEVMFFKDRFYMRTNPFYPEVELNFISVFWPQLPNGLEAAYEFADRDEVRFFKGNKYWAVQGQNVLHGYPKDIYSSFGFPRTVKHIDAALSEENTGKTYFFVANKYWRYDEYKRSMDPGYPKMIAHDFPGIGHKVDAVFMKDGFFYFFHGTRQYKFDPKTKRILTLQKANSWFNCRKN

[2] = biological target: Matrix metalloproteinase-9 (Homo sapiens, UniProt P14780); test: Inhibition of human matrix metalloprotease-9
Chain of Matrix metalloproteinase-9 (P14780 whole entry): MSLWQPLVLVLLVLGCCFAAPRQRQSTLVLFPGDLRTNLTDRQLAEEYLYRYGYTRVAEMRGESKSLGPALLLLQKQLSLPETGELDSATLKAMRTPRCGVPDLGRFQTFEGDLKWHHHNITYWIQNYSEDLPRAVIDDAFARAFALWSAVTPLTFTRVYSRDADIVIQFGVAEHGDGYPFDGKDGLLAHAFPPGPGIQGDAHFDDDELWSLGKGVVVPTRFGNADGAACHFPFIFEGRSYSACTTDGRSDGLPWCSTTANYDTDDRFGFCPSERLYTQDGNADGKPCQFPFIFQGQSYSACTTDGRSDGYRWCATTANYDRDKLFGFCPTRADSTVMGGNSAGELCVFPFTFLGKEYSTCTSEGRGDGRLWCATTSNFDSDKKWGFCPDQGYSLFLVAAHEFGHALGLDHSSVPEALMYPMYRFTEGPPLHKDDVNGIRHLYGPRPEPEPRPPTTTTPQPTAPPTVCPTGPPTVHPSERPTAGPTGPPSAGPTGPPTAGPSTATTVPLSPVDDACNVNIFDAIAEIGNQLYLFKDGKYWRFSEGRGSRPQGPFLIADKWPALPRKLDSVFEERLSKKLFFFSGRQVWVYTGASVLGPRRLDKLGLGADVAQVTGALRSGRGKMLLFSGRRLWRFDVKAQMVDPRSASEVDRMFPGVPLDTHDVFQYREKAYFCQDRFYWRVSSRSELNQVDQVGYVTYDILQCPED

[3] = biological target: 72 kDa type IV collagenase (Homo sapiens, UniProt P08253); test: Inhibition of matrix metalloprotease-2
Chain of 72 kDa type IV collagenase (P08253 whole entry): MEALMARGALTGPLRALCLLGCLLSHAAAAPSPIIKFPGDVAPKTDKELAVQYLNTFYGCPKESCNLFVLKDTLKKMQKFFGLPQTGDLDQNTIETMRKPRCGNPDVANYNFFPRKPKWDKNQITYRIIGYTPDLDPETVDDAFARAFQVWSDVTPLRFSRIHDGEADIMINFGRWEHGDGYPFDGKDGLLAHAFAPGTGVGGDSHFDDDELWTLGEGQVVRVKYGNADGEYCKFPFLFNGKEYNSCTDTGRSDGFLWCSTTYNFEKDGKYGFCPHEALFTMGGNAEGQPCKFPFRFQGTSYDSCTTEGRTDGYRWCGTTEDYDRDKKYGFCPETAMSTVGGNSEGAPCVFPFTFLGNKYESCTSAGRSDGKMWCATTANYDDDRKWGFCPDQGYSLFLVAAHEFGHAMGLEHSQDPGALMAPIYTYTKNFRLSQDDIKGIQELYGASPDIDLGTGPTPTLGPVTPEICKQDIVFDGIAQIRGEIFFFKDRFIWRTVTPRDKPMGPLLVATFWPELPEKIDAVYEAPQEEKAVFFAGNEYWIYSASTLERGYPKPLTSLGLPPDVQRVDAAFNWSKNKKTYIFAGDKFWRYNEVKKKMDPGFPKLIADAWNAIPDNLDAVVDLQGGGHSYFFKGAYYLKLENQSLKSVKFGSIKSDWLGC

Compound | pIC50 [1] | pKi (Neutrophil collagenase) | pKi (Interstitial collagenase) | pKi [2] | pKi [3]
CC(C)C[C@H](CC(=O)NO)C(=O)N[C@H]1c2ccccc2C[C@H]1O | 5.77 | 7.43 | 7.09 | 6.79 | 7.14
O=C(NO)[C@@H](NCC1CC1)[C@@H](Cc1cccc(O)c1)C(=O)N[C@H]1c2ccccc2C[C@H]1O | 7.92 | 6.77 | 4.48 | 5.35 | 5.20
COc1cccc(C[C@H](CC(=O)NO)C(=O)N[C@H]2c3ccccc3C[C@H]2O)c1 | 5.50 | 5.92 | 4.02 | 4.81 | 5.18
O=C(C[C@@H](Cc1ccc(O)cc1)C(=O)N[C@H]1c2ccccc2C[C@H]1O)NO | 6.74 | 7.15 | 6.02 | 6.78 | 6.39
CC(C)C[C@H](CC(=O)NO)C(=O)N[C@@H]1c2ccccc2C[C@@H]1O | 4.88 | 6.52 | 5.96 | 5.38 | 5.81
O=C(C[C@@H](Cc1cccc(O)c1)C(=O)N[C@H]1c2ccccc2C[C@H]1O)NO | 7.19 | 5.07 | 4.51 | 5.48 | 5.82
COc1ccc(C[C@H](CC(=O)NO)C(=O)N[C@H]2c3ccccc3C[C@H]2O)cc1 | 7.79 | 8.04 | 5.93 | 6.69 | 7.28

Continued by rising pIC50 [1], values first:

pIC50 [1] | pKi (Neutrophil collagenase) | pKi (Interstitial collagenase) | pKi [2] | pKi [3] | Compound
5.88 | 4.82 | 4.12 | 4.67 | 4.50 | O=C(C[C@@H](Cc1ccc(O)cc1)C(=O)N[C@@H]1CCc2ccccc21)NO
6.10 | 4.40 | 4.30 | 4.66 | 4.46 | O=C(C[C@@H](Cc1ccc2c(c1)OCO2)C(=O)N[C@H]1c2ccccc2C[C@H]1O)NO
6.43 | 9.15 | – | > 9.00 | – | CNC(=O)[C@H](Cc1ccc(OC)cc1)NC(=O)[C@@H](CC(=O)NO)CC(C)C
6.48 | 9.35 | 7.97 | 8.49 | 8.37 | CNC(=O)[C@H](Cc1ccc(OC)cc1)NC(=O)[C@@H](CC(=O)NO)Cc1ccc(O)cc1
